Experimental findings from ChEMBL document CHEMBL4513216, “Probing the Open Global Health Chemical Diversity Library for Multistage-Active Starting Points for Next-Generation Antimalarials” (ACS Infect Dis, 2020) are described below.

This data set in a line: Toxicity liver stage against HepG2, at 10uM. The arrangement: test concentration 10 uM, cell line HepG2-A16-CD81EGFP. The data set is classed as cell-based. Particulars: human, HepG2-A16-CD81EGFP cells; read-out: INHIBITION
The method in brief:
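Uninfected HepG2-A16-CD81EGFP cells, 3 × 10^3 per well, 1536-well, plated on prespotted compound at 10 μM final, parasite-free screening media added to match infected plates; puromycin 10 μM positive, DMSO 0.5% negative; run in parallel with 48 h PbLuc assay at 37 °C, 5% CO2; viability by CellTiter-Glo luminescence, normalized to controls.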
In the case of `CCOCC1CCCN(C(=O)NCc2cn3c(C)cccc3n2)C1` (stereo unspecified), the cytotoxicity at 10 µM turned out to be 12.8%.

Turning to `COCCNC(=O)[C@@H]1CCO[C@@H]2CCN(Cc3cnn(C)c3)C[C@@H]21`, the cytotoxicity at 10 µM was 0.341%.

With `CC(=O)N(Cc1noc(C)n1)C1CCN(Cc2ccccn2)C1` (stereo unspecified), the cytotoxicity at 10 µM was -5.82%.

With `CCOCc1cc(CNC2CCCc3c2cnn3CC)ccc1OC` (stereo unspecified), the cytotoxicity at 10 µM was -11.3%.

For the compound `Cc1c(C(=O)N2CCCC(n3cncn3)C2)cnn1C` (stereo unspecified), the cytotoxicity at 10 µM is -9.84%.

Take `CCS(=O)(=O)N1C[C@H](c2nc(C)no2)C[C@H]2OCC[C@H]21`: the cytotoxicity at 10 µM is -119%.

Consider `CNc1cccc(C2CCCN(C(=O)c3cscn3)C2)n1` (stereo unspecified), for which the cytotoxicity at 10 µM was -11.3%.

For the compound `OC1CCCN(Cc2ccc(F)c3cccnc23)C1` (stereo unspecified), the cytotoxicity at 10 µM was 4.75%.

In the case of `Cc1nnc(NC(=O)NCc2cccnc2N(C)C)s1`, the cytotoxicity at 10 µM is -10.3%.

`COC(=O)NCC(=O)N1CCC(c2nc3cc(F)ccc3[nH]2)CC1`: the cytotoxicity at 10 µM stood at 3.67%.

For `Cn1cc(C(=O)Nc2cccc(F)c2)ccc1=O`, the cytotoxicity at 10 µM is -9.66%.

As for `O=C(C1CCOCC1)N1CC[C@@H](O)[C@@H]1Cc1ccccc1`, the cytotoxicity at 10 µM turned out to be 0.375%.

For the compound `Cc1cc(-c2nnn(CCNS(C)(=O)=O)n2)ccc1F`, the cytotoxicity at 10 µM was -9.09%.

As for `COCCc1ncc(CN2C[C@@H](C(=O)O)[C@H](C(C)C)C2)cn1`, the cytotoxicity at 10 µM was -5.35%.

Take `CCCC(CNc1cc(C(C)C)nc2ccnn12)N(C)C` (stereo unspecified): the cytotoxicity at 10 µM amounted to 5.6%.

As for `CNc1nc(CNC(=O)Nc2cccc(-c3ncc(C)o3)c2)cs1`, the cytotoxicity at 10 µM was -7.57%.

`CC(=O)N1CCCCCC1C1CCN(Cc2nc(C(C)C)no2)CC1` (stereo unspecified): the cytotoxicity at 10 µM amounted to 6.27%.

Take `CN1CCC(c2nc3ccc(-c4ccccc4)cn3n2)CC1`: the cytotoxicity at 10 µM is -5.29%.

On to `CCN(CC)C1COc2ccc(Br)cc2C1=O` (stereo unspecified), for which the cytotoxicity at 10 µM is -7.16%.

On to `COc1cc(C)nc(N2CCN(C(=O)COCC(F)(F)F)CC2)n1`, for which the cytotoxicity at 10 µM was -9.62%.

Turning to `CC(=O)N[C@@H]1CN(Cc2ccco2)C[C@H]1c1ccc(C)o1`, the cytotoxicity at 10 µM was -3.33%.

Consider `CN(c1ccccc1C(=O)O)S(=O)(=O)c1cccc2cccnc12`, for which the cytotoxicity at 10 µM was -0.996%.

Consider `O=C(NCCSc1ccccc1F)NCc1cccnc1`, for which the cytotoxicity at 10 µM is -5.31%.

`CS(=O)(=O)NC1CCN(C(=O)NCc2cc[nH]n2)CC1`: the cytotoxicity at 10 µM was -6.37%.

Consider `COCCNc1nc(N2CCOCC2)nc2nccnc12`, for which the cytotoxicity at 10 µM came to 4.09%.

For the compound `CC(C)(CNc1cn[nH]c(=O)c1Cl)c1ccc2c(c1)OCCO2`, the cytotoxicity at 10 µM was found to be 2%.

On to `Cc1cc(CC(=O)N(C)Cc2cccc(OC(C)C)c2)n[nH]1`, for which the cytotoxicity at 10 µM came out at 1.1%.

`CCOc1ccc2nc(CN3CCC(CNC(C)=O)C3)ccc2c1` (stereo unspecified): the cytotoxicity at 10 µM is -7.23%.

Take `CC(C)(C)Cc1noc2ncc(C(=O)N3CCSCC3)cc12`: the cytotoxicity at 10 µM was -0.779%.

Turning to `CCSc1ncc(-c2nccn2CCN(C)C)cn1`, the cytotoxicity at 10 µM amounted to 2.41%.

Turning to `CN(C)c1ccc(CC(=O)N[C@@H]2CCNC[C@H]2O)cc1`, the cytotoxicity at 10 µM is -7.82%.

With `O=C(N[C@@H]1CC[C@@H](N2CCOCC2)[C@@H]1O)c1cnn2cccnc12`, the cytotoxicity at 10 µM is -27.1%.

As to `O=S(=O)(c1ccccc1Cl)N1CCc2nc(C3CCNCC3)ncc2C1`, the cytotoxicity at 10 µM was 14.2%.

As for `CNC(=O)c1ccc(CNC(=O)NCCN(C)C2CCCC2)cc1`, the cytotoxicity at 10 µM is -7.66%.

As for `COCCOCCNC(=O)c1cccc(Cn2nc(C)cc2C)c1`, the cytotoxicity at 10 µM amounted to 17.6%.

On to `Cc1ccc(C(=O)N2CCCC(C(=O)N3CCCCC3)C2)c(O)c1` (stereo unspecified), for which the cytotoxicity at 10 µM is -7.52%.

Regarding `CC(C)n1cnnc1CN(C)Cc1cnc(-c2ccco2)nc1`, the cytotoxicity at 10 µM worked out at 10.8%.

Turning to `Cn1cc(CN2CCCC3(CCN(C(=O)c4ccccn4)C3)C2)cn1` (stereo unspecified), the cytotoxicity at 10 µM was -66.9%.

As to `CC(=O)N1CC[C@@H]2O[C@H](C(=O)Nc3nc(C)cs3)C[C@@H]21`, the cytotoxicity at 10 µM was found to be 4.62%.

In the case of `Cc1cccc(-n2cc3[nH]c(=O)[nH]n3c2=O)c1`, the cytotoxicity at 10 µM came out at 2.48%.

As to `Cn1cnnc1C1CCN(C(=O)c2cc3c(s2)CCC3)CC1`, the cytotoxicity at 10 µM is -10%.

Consider `Cc1cc(C2CCCN(C(=O)c3ccc(OCC4CC4)nc3)C2)n[nH]1` (stereo unspecified), for which the cytotoxicity at 10 µM is -12.9%.

In the case of `O=C(c1cc2c(F)cccc2[nH]1)N1CCC(Nc2cccnn2)CC1`, the cytotoxicity at 10 µM was -19.3%.

For the compound `CS(=O)(=O)Cc1nc(CN2CCCc3sccc3C2)cs1`, the cytotoxicity at 10 µM turned out to be 7.28%.

As for `CC(C)c1csc(NC(=O)NC2CCCN(c3cnn(C)c3)C2)n1` (stereo unspecified), the cytotoxicity at 10 µM came to 15%.

With `Cc1[nH]nc(-c2ccc(F)cc2)c1CC(=O)NCC1CCOCC1`, the cytotoxicity at 10 µM was -0.707%.

As to `Cc1nc(-c2ccccc2)sc1CSCCS(C)(=O)=O`, the cytotoxicity at 10 µM is 3.85%.

With `Cc1cc(C(=O)N2C[C@@H]3CC[C@H]2CN(Cc2ccccn2)C3)nc(N)n1`, the cytotoxicity at 10 µM is -0.0925%.

For the compound `O=c1c2cccc(C(F)(F)F)c2ncn1C1CCNC1` (stereo unspecified), the cytotoxicity at 10 µM is -38.3%.

For `CC(C)c1noc(CN(C)C(=O)c2ncn[nH]2)n1`, the cytotoxicity at 10 µM was 6.2%.

For the compound `O=C1COC2(CCN(Cc3cccs3)CC2)CN1c1cccnc1`, the cytotoxicity at 10 µM is -125%.

For `CN(C)CCN(Cc1ccc(Cl)cc1)C(=O)c1cnccn1`, the cytotoxicity at 10 µM is -1.85%.

For the compound `CC(=O)N(C)C1CCC2(CC1)CNC(=O)c1cc(C)ccc1O2` (stereo unspecified), the cytotoxicity at 10 µM is -35.4%.

For the compound `CCC(=O)c1ccc(OCC(=O)N2CCNCC2C(=O)NC2CC2)cc1` (stereo unspecified), the cytotoxicity at 10 µM is -3.28%.

On to `CC(C)c1nnc(CN2CCc3ccc(S(N)(=O)=O)cc32)o1`, for which the cytotoxicity at 10 µM turned out to be 3.2%.

For the compound `COCCn1nc(C(=O)N(C)Cc2cnn(C)c2)ccc1=O`, the cytotoxicity at 10 µM is -2.44%.

On to `CCc1oc2ccc(NS(=O)(=O)CC)cc2c1C(=O)OC`, for which the cytotoxicity at 10 µM worked out at 5.05%.

Take `O=C(N1CCCCC1)N1CCN(CC(O)c2ccc(F)cc2)CC1` (stereo unspecified): the cytotoxicity at 10 µM was -8.85%.

For `Cn1cc(CN2CC[C@H]3OCC[C@@H](C(=O)NCc4ccco4)[C@@H]3C2)cn1`, the cytotoxicity at 10 µM was found to be 6.79%.

Take `Cn1cccc1C(=O)N1CCO[C@@H]2CN(Cc3nccs3)C[C@@H]2C1`: the cytotoxicity at 10 µM was -103%.

With `NC(=O)c1csc(N2C[C@@H](CN3CCCCC3)[C@@H](CO)C2)n1`, the cytotoxicity at 10 µM is -1.39%.

Regarding `O=C(NC1CC(=O)N(C2Cc3ccccc3C2)C1)c1cc[n+]([O-])cc1` (stereo unspecified), the cytotoxicity at 10 µM is -1.03%.

Take `CC(C)CN1C(=O)C2(CCCC2)NC1c1cccnc1` (stereo unspecified): the cytotoxicity at 10 µM came out at 3.71%.

Regarding `CCc1cc(CN(C)C(=O)c2cc(=O)[nH]c(=O)[nH]2)on1`, the cytotoxicity at 10 µM was 8.71%.

On to `CC(C)(NCc1ccc(C#N)cc1)c1ccc2c(c1)OCO2`, for which the cytotoxicity at 10 µM was 2.3%.

For `CC(C)[C@H]1CN(Cc2ccccn2)C[C@@H]1NC(=O)CC1CCC1`, the cytotoxicity at 10 µM is -2.57%.

Turning to `O=C(c1n[nH]cc1Cl)N1CCSCC1`, the cytotoxicity at 10 µM was found to be 4.51%.

As for `O=S(=O)(C1CC1)N1CCO[C@@H]2CN(Cc3ccco3)C[C@@H]2C1`, the cytotoxicity at 10 µM was -140%.

For `Clc1cccc(OCCCN2CCOC(Cn3cncn3)C2)c1` (stereo unspecified), the cytotoxicity at 10 µM is -3.78%.

`O=C(c1cnc[nH]1)N1CCC(Oc2cccnc2)CC1`: the cytotoxicity at 10 µM is 6.87%.

For the compound `Cc1nccn1-c1cc(CNC(=O)C(C)(C)C)ccn1`, the cytotoxicity at 10 µM was -11.9%.

Regarding `CC1(C)CN(CC(O)C(C)(C)C)C(=O)CN(C(=O)c2ccccc2)C1` (stereo unspecified), the cytotoxicity at 10 µM is -6.87%.

In the case of `Cc1nc(-c2cccnc2)ncc1C(=O)N1CCC(C(C)N(C)C)CC1` (stereo unspecified), the cytotoxicity at 10 µM is -1.8%.

As to `O=C(Nc1cccnc1)[C@H]1C[C@@H]2CCN(Cc3nccs3)C[C@@H]2O1`, the cytotoxicity at 10 µM is -68.2%.

With `CC1CN(C)c2ccccc2N(C(=O)c2c[nH]c(C(C)C)n2)C1` (stereo unspecified), the cytotoxicity at 10 µM was 3.61%.

Take `CCn1cc(NC(=O)NCC(C)N(C)C)cn1` (stereo unspecified): the cytotoxicity at 10 µM was -18.8%.

For the compound `Cc1cc(C(F)(F)F)nn1C(C)C(=O)NN1CCN(C)CC1` (stereo unspecified), the cytotoxicity at 10 µM came out at 20.4%.

On to `CC(C)c1nnc(CN2C(=O)OC[C@@H]2C(C)C)o1`, for which the cytotoxicity at 10 µM was 14.3%.

Take `CCOCCN1CCN(CC(O)c2cc(Cl)ccc2Cl)CC1` (stereo unspecified): the cytotoxicity at 10 µM came to 0.858%.

For the compound `O=C(Cn1nc(Br)nc1Br)N1CCCC1`, the cytotoxicity at 10 µM is 5.38%.

In the case of `CN1CCCC1c1nnc2n1CCN(S(=O)(=O)c1ccccc1Cl)CC2` (stereo unspecified), the cytotoxicity at 10 µM came out at 4.94%.

Regarding `O=C(Cc1ccc(F)cc1)NCCNCc1cccc(O)c1`, the cytotoxicity at 10 µM is -10.4%.

As for `Cc1n[nH]cc1CNCC(c1cccc(F)c1)N(C)C` (stereo unspecified), the cytotoxicity at 10 µM is -0.0972%.

For `CCOC(=O)c1coc(N2CCN(Cc3cccc(OC)c3)C(=O)C2)n1`, the cytotoxicity at 10 µM is -1.83%.

`CNC(=O)c1cccc(NCC(=O)Nc2cc(C)nn2C)c1C`: the cytotoxicity at 10 µM was -1.49%.

Consider `CC(=O)N1CCC(C)(c2cc[nH]n2)CC1`, for which the cytotoxicity at 10 µM is -4.07%.

As to `Cc1ccc(NC(=O)c2ccc(=O)n(CC(=O)NC3CCCC3)n2)cc1`, the cytotoxicity at 10 µM is -3.63%.

Take `CN(C)c1nc2sc(C(=O)N3CCNC(=O)CC3)cc2s1`: the cytotoxicity at 10 µM was -10.1%.

Consider `CCCN1CC2(CCN(c3ncc(F)cn3)CC2)CC1C(=O)O` (stereo unspecified), for which the cytotoxicity at 10 µM is -1.71%.

Consider `COc1ncnc(N)c1CNCC(C)Oc1ccccc1Cl` (stereo unspecified), for which the cytotoxicity at 10 µM turned out to be 0.732%.

Turning to `CCn1cnnc1CNS(=O)(=O)N1CCCC1c1ccco1` (stereo unspecified), the cytotoxicity at 10 µM was -141%.

Turning to `COCCCNC(=O)N1CCCC(c2nncn2C)C1` (stereo unspecified), the cytotoxicity at 10 µM was -19.7%.

For the compound `CCOC(=O)N1CCC(Oc2ccc(C(F)(F)F)cn2)CC1`, the cytotoxicity at 10 µM was determined as 7.5%.

`CCC[C@H]1CN(S(=O)(=O)c2cc(C)ccc2C)C[C@@H]1N`: the cytotoxicity at 10 µM is 10.3%.

Turning to `CCOCC1CN(C(=O)N(C)C)Cc2nnn(CC3CC3)c21` (stereo unspecified), the cytotoxicity at 10 µM was -6.26%.

Regarding `O=C(Cn1cccnc1=O)NCc1cccnc1OCC(F)(F)F`, the cytotoxicity at 10 µM was -11.9%.
